Bioassay records as filed in PubChem BioAssay.
CHRM4 antagonist = human M4 muscarinic receptor antagonists, primary screen, CHO cells, Fluo-8 calcium fluorescence; Muscarinic acetylcholine receptor M4 (Homo sapiens), P08173; inhibition, % at 3 µM; 0.73% of 360,000 active; CHO-hM4 cells, ACh EC80; AID 624125, 2012;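 active means inhibition above its plate's cutoff, the mean inhibition of sample wells plus 3 SD, cut at about 27% in these data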;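 further: 0% = acetylcholine EC80 with DMSO and 100% = DMSO without agonist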
Target sequence (P08173 whole entry, looked up): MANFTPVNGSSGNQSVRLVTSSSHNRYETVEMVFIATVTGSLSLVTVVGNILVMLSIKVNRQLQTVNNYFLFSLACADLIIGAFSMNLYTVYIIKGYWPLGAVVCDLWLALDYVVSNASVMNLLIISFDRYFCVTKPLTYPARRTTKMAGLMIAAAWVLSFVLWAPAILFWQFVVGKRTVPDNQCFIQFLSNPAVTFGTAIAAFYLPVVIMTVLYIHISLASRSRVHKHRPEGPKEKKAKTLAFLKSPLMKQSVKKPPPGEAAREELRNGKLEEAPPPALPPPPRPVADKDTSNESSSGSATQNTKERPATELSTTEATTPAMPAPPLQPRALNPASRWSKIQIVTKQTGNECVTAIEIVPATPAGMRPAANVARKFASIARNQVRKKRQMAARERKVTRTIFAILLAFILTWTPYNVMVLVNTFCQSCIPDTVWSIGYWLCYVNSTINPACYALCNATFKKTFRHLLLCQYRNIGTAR
M4 PAM = human M4 muscarinic receptor positive allosteric modulators, primary screen, CHO-K1 cells, Fluo-8 calcium fluorescence | AID 624126, 2012 | activation, % at 3 µM | CHO-K1 hM4/Gqi5, ACh EC20; 0% = ACh EC20, 100% = maximal ACh | 0.4% of 360,000 active | Muscarinic acetylcholine receptor M4 (Homo sapiens), P08173;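 active means activation above its plate's cutoff, the mean activation of sample wells plus 3 SD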
CHRM5 PAM = human M5 muscarinic receptor positive allosteric modulators, primary screen, CHO-K1 cells, Fluo-8 calcium fluorescence; activation, % at 3 µM; AID 624038, 2012; Muscarinic acetylcholine receptor M5 (Homo sapiens), P08912; 0.3% of 360,000 active; CHO-K1 hM5, ACh EC20 PAM; 0% = ACh EC20, 100% = ACh EC100;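 active means activation above the run cutoff, the mean activation of all test compounds plus 3 SD, cut at about 18% in these data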
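Probe or stimulus: acetylcholine, EC20 level; Assay system: human M5 receptor in CHO-K1 cells; Schedule: compound preincubation 140 s before EC20 acetylcholine addition; Technique: intracellular calcium via Fluo-8 fluorescence; Dosing: single-point, 3 µM nominal; Read-out basis: percent activation from peak-over-basal fluorescence ratio, scaled EC20-to-EC100 acetylcholine; Repeats: one well per compound, no replicates.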
CHRM5 agonist = human M5 muscarinic receptor agonists, primary screen, CHO-K1 cells, Fluo-8 calcium fluorescence | activation, % at 3 µM | Muscarinic acetylcholine receptor M5 (Homo sapiens), P08912 | AID 624037, 2012 | 0.19% of 360,000 active | CHO-K1 hM5 cells; 0% DMSO wells, 100% maximal acetylcholine response;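 active means activation above the run's mean over test compounds plus 3 SD, cut at about 23% in these data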;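 further: signal is peak over basal fluorescence ratio across the kinetic read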
M5 antag = human M5 muscarinic receptor antagonists, primary screen, CHO cells, Fluo-8 calcium fluorescence | Muscarinic acetylcholine receptor M5 (Homo sapiens), P08912 | CHO-hM5 cells, ACh EC80 | inhibition, % at 3 µM | 0.59% of 360,000 active | AID 624040, 2012;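 active means inhibition above a per-plate cutoff, the mean of that plate's test compounds plus 3 SD, cut at about 27% in these data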;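 further: 0% = acetylcholine EC80 with DMSO and 100% = DMSO without agonist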
CHRM4 agonist = human M4 muscarinic receptor agonists, primary screen, CHO-K1 cells, Fluo-8 calcium fluorescence | activation, % at 3 µM | 0.14% of 360,000 active | CHO-K1 hM4/Gqi5; vehicle 0%, full acetylcholine response 100% | Muscarinic acetylcholine receptor M4 (Homo sapiens), P08173;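 active means activation above the run mean over all test wells plus 3 SD, cut at about 32% in these data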;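 further: peak over basal fluorescence ratio per well then scaled between controls; 0% = DMSO wells and 100% = acetylcholine at EC100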
Active calls of the source: *. This is a sample that favours compounds with a hit; in the whole collection about 1.8% have one here.

SMILES	CHRM4 antagonist	M4 PAM	CHRM5 PAM	CHRM5 agonist	M5 antag	CHRM4 agonist
CCOC(=O)c1ccc(S(=O)(=O)N2CCN(C(=O)C3CSC4(C)CCC(=O)N34)CC2)cc1 (centres undefined)	-13	14	1	-1	-3	1
COc1ccccc1CNC(=O)CN(C)S(=O)(=O)c1ccc2c(c1)n(C)c(=O)c(=O)n2C	5	-2	0	-5	-4	6
Cc1ccc(/C=C2\CCC3=C2OC(N)=C(C#N)C3c2ccc(C)cc2)cc1 (centres undefined)	30*	1	-28	4	33*	15
CC(C)OCCCN(C)C1CCN(S(=O)(=O)c2ccc(-c3cc(C(F)(F)F)no3)s2)CC1	53*	-21	-9	-7	9	7
C/C(CC(=O)NCc1ccccc1)=N\NC(=O)c1cnccn1	7	31*	5	-1	-10	2
O=C(O)COc1ccc(/C=C2\SC(=Nc3ccccc3)N(c3ccccc3)C2=O)cc1	30*	-8	-5	-1	4	-1
Cc1ccc(NC(=O)CSc2nnc(NC(=O)c3ccco3)s2)cc1	-20	10	4	-4	-4	1
Cc1c(CC(=O)NCCCC(=O)O)c(=O)oc2cc3oc4c(c3cc12)CCCC4	8	-2	-1	-3	9	0
O=C(COc1cccc(F)c1)Nc1nc(-c2ccncc2)cs1	10	-8	-5	0	5	7
OCCOc1nnnn1-c1ccccc1	1	10	6	1	-5	1
O=C1CC(=C(c2ccccc2)c2ccccc2)C(=O)N1CCCCN1CCN(c2ccccc2)CC1	34*	-25	-20	-8	9	0
CN(C)CCC=C1c2ccccc2CCc2ccccc21	95*	-17	-19	0	99*	3
CC(C)(C)C(=O)Nc1ccc(S(=O)(=O)Nc2ccccn2)cc1	-9	25*	10	-3	-9	3
O=C(NCCN1CCCC1)c1ccc(Cn2c(=S)[nH]c3cc4c(cc3c2=O)OCO4)cc1	-6	-8	-15	28*	12	1
CCOc1ccc(CCNc2nc3ccc(C)cc3n3cnnc23)cc1OCC	-4	-2	-6	-3	4	2
CCOc1ccc(NS(=O)(=O)c2ccc(C(=O)N(C)CC(=O)Nc3cccc(OC)c3)cc2)cc1	10	-2	-7	1	9	3
COc1cccc(C#CC2=CC(=O)CC(C)(C)C2)c1	-2	0	-2	0	3	-1
COc1ccc(-n2c(SCC(=O)N3CCOCC3)nc3ccccc3c2=O)cc1	3	9	1	0	-6	1
O=[N+]([O-])c1c(Nc2cccc(O)c2)cc(Cl)c2nonc12	60*	-2	2	-5	15	-2
COc1ccc(C(=O)Nc2c3c(nn2-c2ccc(Cl)cc2)CS(=O)(=O)C3)cc1	-6	-4	25*	5	-83	1
CC(C)Nc1nc(NCCN2CCNC2=O)c2sccc2n1	-9	9	-4	-1	8	1
COc1cc(/C=N/n2nnnc2N)cc(Cl)c1OC	-1	-2	1	1	11	3
COc1ccc(NC(=O)c2cc(C3CCCCN3S(=O)(=O)c3cn(C)cn3)on2)c(C)c1 (centres undefined)	-15	9	3	0	3	1
CCCc1nc2sc3c(c2c(=O)[nH]1)CCCC3	-8	5	18*	-2	-3	0
CC1(C(=O)Nc2ccc(Cl)c(Cl)c2)CCN1CCc1ccccc1 (centres undefined)	-10	10	-2	-1	3	-1
SMILES	CHRM4 antagonist	M4 PAM	CHRM5 PAM	CHRM5 agonist	M5 antag	CHRM4 agonist
O=[N+]([O-])c1ccc(C2=NN(c3ccccc3)C(c3ccco3)C2)cc1 (centres undefined)	37*	-34	-31	214*	77*	41*
O=S(=O)(Nc1nc2ccccc2[nH]1)c1ccc(Cl)cc1	67*	-29	-17	-7	50*	5
COc1ccc(OC)c(-c2nnc3n2N=C(c2ccc(OC(F)F)c(OCC4CC4)c2)CS3)c1	28*	-13	-40	-9	21	1
O=C(OCC(=O)N1CCCC1=O)c1cccc(S(=O)(=O)N2CCOCC2)c1	-6	9	32*	6	-2	1
COc1cc(C)ccc1OCCOCCOc1cc(C)c(C)cc1Br	-6	0	-10	-3	11	0
O=C(NCCCN1CCOCC1)c1ccc(Sc2cccc(Cl)c2)c([N+](=O)[O-])c1	47*	-16	-15	-6	6	3
CCc1cccc2c1Sc1ccccc1CC2N1CCNCC1 (centres undefined)	24	-40	-15	-18	4	8
Cc1cccc(NC(=O)c2ccc(F)c(S(=O)(=O)NCc3ccco3)c2)c1	-8	3	19*	2	-16	1
C/C(CS(=O)(=O)c1ccc(Cl)cc1)=N/NC(N)=S	-11	20*	4	3	-3	1
CC(C)(C)OC(=O)C[C@@H]1C/C=C\C[C@@H](CC(=O)N(CCO)Cc2ccccc2)C(=O)N[C@@H](c2ccccc2)COC1=O	4	-2	-26	0	29*	16
COC(=O)CCC(NS(=O)(=O)OCC(Cl)(Cl)Cl)c1ccccc1 (centres undefined)	-3	-2	5	-2	-1	1
COc1cc(C(CCN2CCCC(C)C2)c2c(OC)cc(OC)c3c2OC(=O)CC3c2ccc(N(C)C)cc2)cc(OC)c1OC (centres undefined)	3	10	22*	2	-2	3
S=c1[nH]nc(CN2CCCCC2)n1-c1ccc(Cl)cc1	2	-7	-12	2	10	15
O=C(Nc1ccc(S(=O)(=O)Nc2ccccn2)cc1)C(F)(F)F	-2	10	10	-2	5	1
CC(C)(C)c1ccc(Nc2n[nH]c3ccccc23)cc1	-23	21*	-2	0	-5	-1
O=C1CCC([N+](=O)[O-])C(c2ccccc2C(F)(F)F)N1 (centres undefined)	-1	3	0	-2	10	1
Cc1c(C(=O)Nc2ccncc2)sc2nc(-c3ccccc3)cn12	-6	-6	-13	10	5	26
